Measured values: ChEMBL document CHEMBL1926565, “Synthesis, antiproliferative activities and telomerase inhibition evaluation of novel asymmetrical 1,2-disubstituted amidoanthraquinone derivatives” (Eur J Med Chem, 2012)
The source made the active and inactive calls. The calls are words filed in the database; no cut-off is given here.

Key:
[1] = system: 786-0; assay: Cytotoxicity against human 786-0 cells assessed as cellular growth at 10 uM; format: functional
How it was run: (§1)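 Single-dose screen run by the NCI across its 60-human-tumour-cell-line panel; growth recorded for each cell line.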

[2] = system: COLO 205; assay: Cytotoxicity against human COLO205 cells assessed as cellular growth at 10 uM; format: functional; how it was run: as §1
[3] = system: SN12C; assay: Cytotoxicity against human SN12C cells assessed as cellular growth at 10 uM; format: functional
[4] = target: Telomerase reverse transcriptase (Homo sapiens) (UniProt O14746); assay: Inhibition of telomerase activity in human H1299 cell free extract at 10 uM by modified TRAP assay
How it was run: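 TRAP assay using total cell lysate from H1299 lung cancer cells as the telomerase source, with protein measured against BSA standards. Compounds tested at 10 µM. Controls were lysate without inhibitor (positive) and RNase A-treated extract without inhibitor (negative).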

[5] = system: HCT-116; assay: Cytotoxicity against human HCT116 cells assessed as cellular growth at 10 uM; format: functional; how it was run: as §1
[6] = system: BT-549; assay: Cytotoxicity against human BT549 cells assessed as cellular growth at 10 uM; format: functional; how it was run: as §1
[7] = system: IGROV-1; assay: Cytotoxicity against human IGROV1 cells assessed as cellular growth at 10 uM; format: functional; how it was run: as §1
[8] = system: M14; assay: Cytotoxicity against human M14 cells assessed as cellular growth at 10 uM; format: functional; how it was run: as §1
[9] = system: SR; assay: Cytotoxicity against human SR cells assessed as cellular growth at 10 uM; format: functional
[10] = target: Telomerase reverse transcriptase (Homo sapiens) (UniProt O14746); assay: Residual activity of human TERT in H1299 cells at 1 uM after 24 hrs by SEAP reporter gene assay
[11] = system: MDA-MB-468; assay: Cytotoxicity against human MDA-MB-468 cells assessed as cellular growth at 10 uM; format: functional; how it was run: as §1
[12] = system: NCI-H460; assay: Cytotoxicity against human NCI-H460 cells assessed as cellular growth at 10 uM; format: functional; how it was run: as §1
[13] = system: HOP-62; assay: Cytotoxicity against human HOP62 cells assessed as cellular growth at 10 uM; format: functional; how it was run: as §1
[14] = system: HT-29; assay: Cytotoxicity against human HT-29 cells assessed as cellular growth at 10 uM; format: functional; how it was run: as §1
[15] = system: DU-145; assay: Cytotoxicity against human DU145 cells assessed as cellular growth at 10 uM; format: functional; how it was run: as §1
[16] = system: UACC-257; assay: Cytotoxicity against human UACC257 cells assessed as cellular growth at 10 uM; format: functional
[17] = target: Telomerase reverse transcriptase (Homo sapiens) (UniProt O14746); assay: Residual activity of human TERT in H1299 cells at 10 uM after 24 hrs by SEAP reporter gene assay
[18] = Growth of human H1299 cells at 10 uM after 48 hrs by MTT assay; conditions: NCI-H1299, 48 h
[19] = Growth of human H1299 cells at 1 uM after 48 hrs by MTT assay; conditions: NCI-H1299, 48 h
[20] = system: MDA-MB-231; assay: Cytotoxicity against human MDA-MB-231 cells assessed as cellular growth at 10 uM; format: functional; how it was run: as §1
[21] = system: U-251; assay: Cytotoxicity against human U251 cells assessed as cellular growth at 10 uM; format: functional
[22] = Growth of human H1299 cells at 100 uM 48 hrs by MTT assay; conditions: NCI-H1299, 48 h
[23] = system: K562; assay: Cytotoxicity against human K562 cells assessed as cellular growth at 10 uM; format: functional; how it was run: as §1
[24] = system: TK-10; assay: Cytotoxicity against human TK10 cells assessed as cellular growth at 10 uM; format: functional
[25] = Cytotoxicity against human Hs 578T cells assessed as cellular growth at 10 uM; format: functional; how it was run: as §1
[26] = system: OVCAR-3; assay: Cytotoxicity against human OVCAR3 cells assessed as cellular growth at 10 uM; format: functional; how it was run: as §1
[27] = system: NCI/ADR-RES; assay: Cytotoxicity against human NCI/ADR-RES cells assessed as cellular growth at 10 uM; format: functional; how it was run: as §1
[28] = system: HCT-15; assay: Cytotoxicity against human HCT15 cells assessed as cellular growth at 10 uM; format: functional; how it was run: as §1
[29] = system: NCI-H226; assay: Cytotoxicity against human NCI-H226 cells assessed as cellular growth at 10 uM; format: functional; how it was run: as §1
[30] = system: SF-268; assay: Cytotoxicity against human SF268 cells assessed as cellular growth at 10 uM; format: functional; how it was run: as §1
[31] = system: UO-31; assay: Cytotoxicity against human UO31 cells assessed as cellular growth at 10 uM; format: functional
[32] = system: SNB-19; assay: Cytotoxicity against human SNB19 cells assessed as cellular growth at 10 uM; format: functional
[33] = system: T47D; assay: Cytotoxicity against human T47D cells assessed as cellular growth at 10 uM; format: functional
[34] = system: HOP-92; assay: Cytotoxicity against human HOP92 cells assessed as cellular growth at 10 uM; format: functional; how it was run: as §1
[35] = system: SK-MEL-2; assay: Cytotoxicity against human SK-MEL-2 cells assessed as cellular growth at 10 uM; format: functional; how it was run: as §1
[36] = system: NCI-H522; assay: Cytotoxicity against human NCI-H522 cells assessed as cellular growth at 10 uM; format: functional; how it was run: as §1
[37] = system: KM12; assay: Cytotoxicity against human KM12 cells assessed as cellular growth at 10 uM; format: functional; how it was run: as §1
[38] = system: SK-OV-3; assay: Cytotoxicity against human SKOV3 cells assessed as cellular growth at 10 uM; format: functional
[39] = target: Telomerase reverse transcriptase (Homo sapiens) (UniProt O14746); assay: Residual activity of human TERT in H1299 cells at 100 uM after 24 hrs by SEAP reporter gene assay
[40] = system: PC-3; assay: Cytotoxicity against human PC3 cells assessed as cellular growth at 10 uM; format: functional; how it was run: as §1
[41] = system: RXF 393; assay: Cytotoxicity against human RXF393 cells assessed as cellular growth at 10 uM; format: functional; how it was run: as §1
[42] = system: MDA-MB-435; assay: Cytotoxicity against human MDA-MB-435 cells assessed as cellular growth at 10 uM; format: functional; how it was run: as §1
[43] = system: HCC 2998; assay: Cytotoxicity against human HCC2998 cells assessed as cellular growth at 10 uM; format: functional; how it was run: as §1
[44] = system: LOX IMVI; assay: Cytotoxicity against human LOXIMVI cells assessed as cellular growth at 10 uM; format: functional; how it was run: as §1
[45] = system: CAKI-1; assay: Cytotoxicity against human Caki1 cells assessed as cellular growth at 10 uM; format: functional; how it was run: as §1
[46] = system: SW-620; assay: Cytotoxicity against human SW620 cells assessed as cellular growth at 10 uM; format: functional
[47] = system: NCI-H23; assay: Cytotoxicity against human NCI-H23 cells assessed as cellular growth at 10 uM; format: functional; how it was run: as §1
[48] = system: UACC-62; assay: Cytotoxicity against human UACC62 cells assessed as cellular growth at 10 uM; format: functional
[49] = system: NCI-H322M; assay: Cytotoxicity against human NCI-H322M cells assessed as cellular growth at 10 uM; format: functional; how it was run: as §1
[50] = system: A498; assay: Cytotoxicity against human A498 cells assessed as cellular growth at 10 uM; format: functional; how it was run: as §1
[51] = system: SK-MEL-28; assay: Cytotoxicity against human SK-MEL-28 cells assessed as cellular growth at 10 uM; format: functional; how it was run: as §1
[52] = system: OVCAR-4; assay: Cytotoxicity against human OVCAR4 cells assessed as cellular growth at 10 uM; format: functional; how it was run: as §1

Sequence of Telomerase reverse transcriptase (Homo sapiens) (O14746 whole entry): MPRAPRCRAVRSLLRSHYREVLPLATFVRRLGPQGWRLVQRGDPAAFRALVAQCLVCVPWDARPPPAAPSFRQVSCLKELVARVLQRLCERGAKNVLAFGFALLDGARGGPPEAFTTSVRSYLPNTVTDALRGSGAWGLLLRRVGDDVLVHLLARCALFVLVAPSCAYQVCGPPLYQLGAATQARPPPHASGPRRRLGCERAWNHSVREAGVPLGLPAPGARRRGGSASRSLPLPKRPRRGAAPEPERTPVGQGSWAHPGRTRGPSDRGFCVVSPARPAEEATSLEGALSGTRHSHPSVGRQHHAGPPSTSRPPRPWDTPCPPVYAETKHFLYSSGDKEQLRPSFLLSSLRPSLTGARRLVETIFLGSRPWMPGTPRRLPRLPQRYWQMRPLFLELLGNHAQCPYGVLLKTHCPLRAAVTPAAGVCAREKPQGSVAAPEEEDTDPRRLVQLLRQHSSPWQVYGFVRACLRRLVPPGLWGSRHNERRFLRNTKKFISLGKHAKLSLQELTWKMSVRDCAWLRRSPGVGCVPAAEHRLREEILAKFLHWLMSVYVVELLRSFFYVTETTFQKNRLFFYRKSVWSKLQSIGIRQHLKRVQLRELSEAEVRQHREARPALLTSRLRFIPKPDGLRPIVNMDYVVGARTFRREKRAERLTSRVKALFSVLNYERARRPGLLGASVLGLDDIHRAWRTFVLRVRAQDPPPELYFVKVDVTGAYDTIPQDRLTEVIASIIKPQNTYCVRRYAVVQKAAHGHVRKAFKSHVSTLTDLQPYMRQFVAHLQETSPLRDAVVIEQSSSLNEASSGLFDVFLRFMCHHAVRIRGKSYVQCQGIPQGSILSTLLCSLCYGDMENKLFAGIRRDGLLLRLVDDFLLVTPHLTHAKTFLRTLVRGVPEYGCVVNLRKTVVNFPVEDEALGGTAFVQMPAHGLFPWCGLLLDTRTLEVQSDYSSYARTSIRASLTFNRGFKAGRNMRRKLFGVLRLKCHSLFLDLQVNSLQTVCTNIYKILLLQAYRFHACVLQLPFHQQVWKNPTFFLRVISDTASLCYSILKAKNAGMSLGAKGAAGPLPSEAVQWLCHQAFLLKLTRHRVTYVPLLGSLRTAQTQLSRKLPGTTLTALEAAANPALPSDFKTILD

For `Cc1ccc(C(=O)Nc2c(NC(=O)CN3CCN(C)CC3)ccc3c2C(=O)c2ccccc2C3=O)cc1`, the Activity [1] was 11.9%, the Activity [2] was 2.29% and the Activity [3] was 63.31%. The inhibition [4] was “inactive”, the Activity [5] was 8.37% and the Activity [6] was 91.88%. It also gave an Activity [7] of 112.2%, an Activity [8] of -60.04% and an Activity [9] of -43.7%. The residual activity [10] was 78%, the Activity [11] was 7.43% and the Activity [12] was 37.47%. It also gave an Activity [13] of 75.21%, an Activity [14] of 3.69% and an Activity [15] of 82.12%. For the same compound, the Activity [16] was -50.95%, the residual activity [17] was 29% and the growth, % of control at 10 µM [18] was 13%. It also gave a growth, % of control at 1 µM [19] of 77%, an Activity [20] of 37% and an Activity [21] of 22.38%. The growth, % of control at 100 µM [22] was 3%, the Activity [23] was -4.52% and the Activity [24] was 101.93%. The Activity [25] was 87.29%, the Activity [26] was -6.15% and the Activity [27] was 66.74%. It also gave an Activity [28] of 27.47%, an Activity [29] of 93.87% and an Activity [30] of 59.11%. For the same compound, the Activity [31] was 70.66%, the Activity [32] was 68.75% and the Activity [33] was 52.62%. The Activity [34] was 90.68%, the Activity [35] was 123.64% and the Activity [36] was 88.21%. It also gave an Activity [37] of 44.05%, an Activity [38] of 108.91% and a residual activity [39] of 8%. It also gave an Activity [40] of 84.75%, an Activity [41] of 68.84% and an Activity [42] of 11.15%. The Activity [43] was 28.97%, the Activity [44] was 1.24% and the Activity [45] was 69.76%. It also gave an Activity [46] of 39.17%, an Activity [47] of 89.52% and an Activity [48] of -20.65%. For the same compound, the Activity [49] was 72.6%, the Activity [50] was 67.36% and the Activity [51] was -57.56%. It also gave an Activity [52] of 57.11%.

In the case of `Cc1ccc(C(=O)Nc2ccc3c(c2NC(=O)c2ccc(C)cc2)C(=O)c2ccccc2C3=O)cc1`, the Activity [1] is reported as 116.17%, the Activity [2] is reported as 108.57% and the Activity [3] is reported as 98.59%. For the same compound, the inhibition [4] was “inactive”, the Activity [5] was 78.55% and the Activity [6] was 95.39%. The Activity [7] was 78.71%, the Activity [8] was 91.57% and the Activity [9] was 87.69%. For the same compound, the residual activity [10] was 108%, the Activity [11] was 104.17% and the Activity [12] was 88.62%. For the same compound, the Activity [13] was 105.23%, the Activity [14] was 99.39% and the Activity [15] was 95.93%. For the same compound, the Activity [16] was 98.46%, the residual activity [17] was 97% and the growth, % of control at 10 µM [18] was 116%. The growth, % of control at 1 µM [19] was 100%, the Activity [20] was 93.29% and the Activity [21] was 91.73%. It also gave a growth, % of control at 100 µM [22] of 62%, an Activity [23] of 107.54% and an Activity [24] of 124.91%. For the same compound, the Activity [25] was 105.96%, the Activity [26] was 97.9% and the Activity [28] was 102.44%. The Activity [29] was 91.14%, the Activity [30] was 98.91% and the Activity [31] was 66.54%. It also gave an Activity [32] of 103.91%, an Activity [33] of 100% and an Activity [34] of 91.21%. The Activity [35] was 100.65%, the Activity [36] was 72.05% and the Activity [37] was 94.21%. It also gave an Activity [38] of 109.62%, a residual activity [39] of 30% and an Activity [40] of 82.91%. It also gave an Activity [41] of 88.25%, an Activity [43] of 84.68% and an Activity [44] of 84.41%. It also gave an Activity [45] of 94.89%, an Activity [46] of 93.79% and an Activity [47] of 90.57%. It also gave an Activity [48] of 87.5%, an Activity [49] of 97.74% and an Activity [50] of 124.08%. The Activity [51] was 99.46% and the Activity [52] was 104.32%.
